The text below walks through data of PubChem BioAssay.

Broadly, the viability is a read-out of living cells in per cent, often relative to untreated cells. For orientation: inhibition means the relative decrease from the control value, in per cent.

Experiment [1] is described as follows: S. cerevisiae growth inhibition in permissive medium (OD615), pilot counter-assay for S. cerevisiae lifespan shortening project, permissive growth control (AID 705;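 active = growth inhibition above 25% in both replicates, a cutoff set 3 SD above the mean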). The note with it: OD615, 24 h, at 10 µM, stronger effect = higher value. The method in brief:
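System: S. cerevisiae with engineered DeaD lifespan system / Measured by: absorbance (optical density) at 615 nm / Read-out: reduction in yeast growth (OD615) / Times: 4 h cell pre-growth, 24 h exposure at 30 °C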

Experiment [2] can be described thus: S. cerevisiae growth inhibition in restrictive medium, OD615, pilot screen, restrictive growth control, yeast lifespan reduction project (AID 706;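 active = growth inhibition above a set limit, 3 SD over mean compound inhibition, in both replicates, cut at about 43% in these data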;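 note: modified DeaD lifespan yeast strain shifted to restrictive glucose medium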). The note with it: OD615, 48 h, at 10 µM, stronger effect = higher value. Put shortly: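 System: Engineered S. cerevisiae DeaD strain | Buffer or medium: Glucose-based CSMM-D restrictive medium | Schedule: 4 h pre-incubation, 48 h exposure at 30 °C | Technique: Optical density at 615 nm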

The nature of experiment [3]: doxorubicin toxicity protection in MRP-1 cells – H69AR cells, CellTiter-Glo, duplicate, MRP-1 activator project, pilot screen (AID 807;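 active = viability increase at or above a cutoff of the median across tested compounds plus 3 SD, cut at about 8.5% in these data, passing the limit was not always enough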;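 note: compound pretreatment 18-22 h then 72 h combined with doxorubicin; 0% = doxorubicin alone and 100% = vehicle without doxorubicin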). The note with it: H69AR viability with doxorubicin, CellTiter-Glo luminescence; at 10 µM; stronger effect = higher value.
The nature of experiment [4]: viability of HCT116 without oncogenic beta-catenin – human colon tumor cells, pilot screen (AID 823).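 Note: 0% = wells killed by 20 µM Hyamine and 100% = untreated DMSO cell wells.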 The note with it: HCT116 beta-catenin knockout viability, CellTiter-Glo, 60 h; at 10 µM; stronger effect = lower value. On the technique in general: In ATP-based viability assays light output follows the ATP content of the culture.
The nature of experiment [5]: viability of PTEN-null HCT116 cells – cell-based, HCT116 clonal line, CellTiter-Glo, pilot screen (AID 824;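 active = viability at or below 27.92% in each of two runs, the all-compound median minus 4 SD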;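 note: 0% = 20 µM Hyamine control and 100% = vehicle cell control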). The note with it: HCT116 PTEN-deleted viability, 60 h, at 10 µM, stronger effect = lower value.
Experiment [6] can be described thus: RAM pathway blockade in budding yeast – dse1pr::URA3 reporter, 5-FOA selection, pilot screen (AID 869;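 active = inhibition over a set limit, the all-compound mean plus 3 SD, in both replicate runs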;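 note: 0% = DMSO wells with no growth and 100% = 10 µM 1-NA-PP1 with full growth; RAM network block rescues cells from 5-FOA so hits raise OD615 growth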). The note with it: S. cerevisiae dse1pr::URA3 5-FOA growth, OD615, 2 d; at 10 µM; stronger effect = higher value; strain carries analog-sensitive mutant Cbk1 kinase.
Experiment [7] can be described thus: RAM signaling pathway blockade in yeast – S. cerevisiae, Pdr1DBD-CYC8 efflux-inhibited sensitized strain, primary screen (AID 1298;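 active = RAM network inhibition above 8.4% in each of two replicates, 3 SD over the compound average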;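 note: 0% = DMSO untreated cells without growth and 100% = 10 µM 1-NA-PP1 full growth; higher means more yeast growth rescued from 5-FOA killing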). The note with it: S. cerevisiae cbk1-as DSE1-URA3 strain, 5-FOA growth OD615, 2 d; at 50 µM; stronger effect = higher value.

Unmarked numbers belong to inactive results. Results filed as inconclusive are left out. Calls of active or inactive are those of the source.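 Rule for the calls, unless noted: active = cell viability at or below a set limit in both duplicate runs, the limit being the all-compound median minus 4 SD (cut at about 23% in these data, passing the limit was not always enough); inconclusive = no clear call, values can overlap the other calls; inactive = the rest.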

Take `COc1cc(OC)cc(C(=O)Nn2cc(C(=O)N3CCN(C)CC3)c3ccccc3c2=O)c1`: the growth inhibition in experiment [1] is -6.21%; in experiment [2], -7.65%. The viability increase in experiment [3] was -0.92%. Moreover, the viability in experiment [4] is 105%; in experiment [5], 93.1%. Further, the inhibition in experiment [6] is 1.17%. Further, the RAM network inhibition in experiment [7] was 3.86%.
Take `OCC1(C2=NOC(O)(C(F)(F)F)C2)CCCCC1` (stereo unspecified): the figures for the growth inhibition in experiment [1] and in experiment [2] were -7.57% and -22.3%, respectively. In addition, the viability increase in experiment [3] is 1.19%. The viability in experiment [4] and in experiment [5] was 101% each time. In addition, the inhibition in experiment [6] is 2.09%. In experiment [7], the RAM network inhibition is 3.18%.
Consider `CCCc1cc(C(=O)Nc2ccc(C)cc2)no1`, for which the growth inhibition in experiment [1] is -3.58%; in experiment [2], -5.4%. Also, in experiment [3], the viability increase was -0.63%. Also, the viability is 101% in experiment [4] and 97.6% in experiment [5]. In experiment [6], the inhibition was 1.32%. Moreover, the RAM network inhibition in experiment [7] was 1.86%.
Regarding `CC1CCCCN1Cc1nc2c(c(=O)n(C)c(=O)n2C)n1Cc1cccc2ccccc12` (stereo unspecified), the growth inhibition in experiment [1] is -4.17%; in experiment [2] it was -4.83%. The viability increase in experiment [3] is -0.2%. For the same molecule, the viability in experiment [4] is 94.2%; in experiment [5], 89%. Besides, in experiment [6], the inhibition is 1.91%. Also, the RAM network inhibition in experiment [7] was 2.8%.
For `Cc1cccc(-n2c(CNC(=O)c3ccccc3)nnc2SCC(=O)Nc2nccs2)c1`, the growth inhibition in experiment [1] is 4.21%; in experiment [2], 15.6%. Also, the viability increase in experiment [3] was -3.48%. For the same molecule, the viability in experiment [4] was 112%; in experiment [5] it was 103%. In experiment [6], the inhibition is 1.17%. In addition, in experiment [7], the RAM network inhibition is 5.7%.
As for `O=C(NCCN1C(=O)C2C3C=CC(C3)C2C1=O)Nc1ccccc1` (stereo unspecified), the growth inhibition was -8.45% in experiment [1] and 1.35% in experiment [2]. Also, the viability increase in experiment [3] was 0.28%. Also, the viability in experiment [4] was 102%; in experiment [5], 93.2%. Moreover, in experiment [6], the inhibition is 0.71%. The RAM network inhibition in experiment [7] is -0.05%.
With `Cc1sc2ncnc(SCC(=O)c3cccs3)c2c1C`, the figures for the growth inhibition in experiment [1] and in experiment [2] were 6.02% and 10.6%, respectively. Also, the viability increase in experiment [3] was -1.23%. Further, the viability was 100% in experiment [4] and 94.3% in experiment [5]. For the same molecule, the inhibition in experiment [6] was 0.73%. Further, in experiment [7], the RAM network inhibition was 3.92%.
As for `CN1C(=O)C(O)(CC(=O)c2cccnc2)c2ccccc21` (stereo unspecified), the growth inhibition is -7.06% in experiment [1] and -7.81% in experiment [2]. Further, the viability increase in experiment [3] is -4.86%. In addition, the viability in experiment [4] was 83%; in experiment [5], 85%. Also, the inhibition in experiment [6] was 2.05%. Besides, the RAM network inhibition in experiment [7] was 1.88%.
As to `CC(=O)C1C(c2ccccc2Cl)NC(=O)NC1(O)C(F)(F)F` (stereo unspecified), the growth inhibition was -3.3% in experiment [1] and -12.1% in experiment [2]. Moreover, in experiment [3], the viability increase was -0.31%. Further, the viability in experiment [4] is 112%; in experiment [5], 102%. Besides, the inhibition in experiment [6] was 1.93%. Also, in experiment [7], the RAM network inhibition is -0.82%.
As for `Cc1ccccc1-c1noc(-c2cccs2)n1`, the growth inhibition in experiment [1] is 8.34%; in experiment [2], 6.79%. Besides, the viability increase in experiment [3] is -4.68%. Further, the viability in experiment [4] was 94%; in experiment [5], 90.4%. In addition, the inhibition in experiment [6] was 2.11%. For the same molecule, in experiment [7], the RAM network inhibition is 6%.
For `CN(CC1CCCO1)S(=O)(=O)c1ccc(C(=O)Nc2nc(-c3ccccn3)cs2)cc1` (stereo unspecified), the growth inhibition in experiment [1] was -14.2%; in experiment [2] it was -14.7%. In addition, in experiment [3], the viability increase was -5.46%. Besides, the figures for the viability in experiment [4] and in experiment [5] were 18.5% (active) and 23.1% (active), respectively. In experiment [6], the inhibition was 2.57%. Besides, the RAM network inhibition in experiment [7] was 2.63%.
As for `Cc1ccc2c(c1)N(CCCC(=O)NCc1cccnc1)C(=O)CO2`, the growth inhibition is -13.3% in experiment [1] and -16.3% in experiment [2]. Also, the viability increase in experiment [3] was 0.96%. Further, the viability is 95.6% in experiment [4] and 99.1% in experiment [5]. For the same molecule, the inhibition in experiment [6] was -0.1%. The RAM network inhibition in experiment [7] was 0.98%.
Consider `O=C(c1cc(-c2cccc(O)c2)on1)N1CCc2ccccc2C1`, for which the growth inhibition in experiment [1] was -7.54%; in experiment [2], -17.6%. In addition, the viability increase in experiment [3] was 1.48%. Further, the viability was 114% in experiment [4] and 99.2% in experiment [5]. Besides, in experiment [6], the inhibition is 0.005%. For the same molecule, in experiment [7], the RAM network inhibition is -2.99%.
For `CCC(=O)c1cc2c(cc1NC(=O)c1cccs1)OCCO2`, the results for the growth inhibition in experiment [1] and in experiment [2] were -5.85% and -7.54%, respectively. For the same molecule, the viability increase in experiment [3] was -6.83%. Further, the viability in experiment [4] was 69.2%; in experiment [5] it was 75.2%. In experiment [6], the inhibition was 1.38%. Moreover, in experiment [7], the RAM network inhibition was 9.21%.
On to `CCC(CC)C(=O)Nc1cc(C)c2c(=O)oc3ccccc3c2n1`, for which the figures for the growth inhibition in experiment [1] and in experiment [2] were -17.2% and -12.2%, respectively. Further, in experiment [3], the viability increase is -5.01%. The viability is 62.5% in experiment [4] and 64.2% in experiment [5]. The inhibition in experiment [6] was 2.33%. For the same molecule, the RAM network inhibition in experiment [7] is 9.87%.
Consider `CN1CCN(Cc2c(O)ccc3c(=O)c(Oc4ccccc4Cl)c(C(F)(F)F)oc23)CC1`, for which the growth inhibition is -4.67% in experiment [1] and 12.6% in experiment [2]. The viability increase in experiment [3] is -0.67%. Moreover, the values for the viability in experiment [4] and in experiment [5] were 98% and 96.7%, respectively. Moreover, the inhibition in experiment [6] is 0.13%. In addition, the RAM network inhibition in experiment [7] was 1.25%.
For `Cc1ncc(CO)c2cc(S(=O)(=O)c3ccc(F)cc3)c(=O)oc12`, the growth inhibition in experiment [1] was -11.8%; in experiment [2], -4.46%. Besides, in experiment [3], the viability increase is -0.48%. The viability in experiment [4] is 104%; in experiment [5] it was 96.7%. Besides, the inhibition in experiment [6] was 0.14%. Further, the RAM network inhibition in experiment [7] is 1.42%.
As to `COc1ccc(C2(O)CCN(C(=O)c3ccc4c(c3)OCO4)CC2)cc1`, the growth inhibition in experiment [1] is -12.1%; in experiment [2] it was -15.2%. Further, the viability increase in experiment [3] is -0.75%. Also, the viability is 106% in experiment [4] and 101% in experiment [5]. Besides, the inhibition in experiment [6] is 0.965%. Moreover, in experiment [7], the RAM network inhibition was 0.72%.
